Series [1] relates to Plasmodium falciparum. In words: Antimalarial activity against ring stage chloroquine-sensitive Plasmodium falciparum 3D7 infected in human O positive erythrocytes after 48 hrs by SYBR green 1 fluorescence assay. It counts as functional, organism-based. The settings on record: 3D7, 48 h. The procedure, abridged:
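P. falciparum 3D7 in O+ human erythrocytes in complete RPMI with Albumax at 37 °C under 5% O2/5% CO2. Culture was sorbitol-synchronized to rings and plated at 2% hematocrit, 1% parasitemia. Drug range was 0–100 μM with 0.4% final DMSO, in triplicate. After 48 h, SYBR Green I fluorescence was read (ex 497/em 520 nm). IC50 was taken by visual matching of 50% growth inhibition.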

Series [2] is described as follows: Therapeutic index, ratio of IC50 for […] cells to IC50 for ring stage chloroquine-sensitive Plasmodium falciparum 3D7. The format is cell-based. The conditions noted are these: mouse, read-out: Ratio IC50. In a few lines: (§1)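 HeLa or L929 fibroblasts were seeded at 10^4 cells per well in RPMI with 10% FBS, left overnight, then exposed 24 h at 37 °C, 5% CO2. MTT was added for 3 h; formazan was dissolved in DMSO and read at 570 nm. IC50 came from dose–response curves. Index = IC50(mammalian)/IC50(Pf 3D7, SYBR Green assay).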

Series [3] is described as follows: Resistance index, ratio of IC50 for ring stage chloroquine-resistant Plasmodium falciparum Dd2 to IC50 for ring stage chloroquine-sensitive Plasmodium falciparum 3D7. It counts as functional.
Series [4] in a line: Resistance index, ratio of IC50 for ring stage chloroquine-resistant Plasmodium falciparum INDO to IC50 for ring stage chloroquine-sensitive Plasmodium falciparum 3D7. It counts as functional.
The test system of series [5] is Plasmodium falciparum. In words: Antimalarial activity against ring stage chloroquine-resistant Plasmodium falciparum INDO infected in human O positive erythrocytes after 48 hrs by SYBR green 1 fluorescence assay. The format is functional, organism-based. The procedure, abridged: (§2)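 Ring-stage cultures were sorbitol-synchronized in O+ human erythrocytes in RPMI 1640 with 0.5% Albumax, hypoxanthine and gentamicin, then plated at 2% hematocrit and 1% parasitemia. Drugs were tested at 0–100 μM (final DMSO 0.4%) in triplicate for 48 h at 37 °C under 5% O2/5% CO2/90% N2. Read-out was SYBR Green I (ex 497/em 520 nm). IC50 was read visually as 50% growth inhibition, with chloroquine as control.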

Series [6] relates to Plasmodium falciparum. In words: Antimalarial activity against ring stage chloroquine-resistant Plasmodium falciparum Dd2 infected in human O positive erythrocytes after 48 hrs by SYBR green 1 fluorescence assay. The format is functional, organism-based. The conditions noted are these: Dd2, 48 h. In a few lines: as §2
Series [7] can be described thus: Inhibition of Plasmodium falciparum falcipain-2 using benzyloxycarbonyl-Phe-Arg-7-amino-4-methyl coumarin hydrochloride as substrate preincubated for 10 mins prior substrate addition by fluorimetric assay. In a few lines: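 Recombinant falcipain-2 (2 μg) was preincubated 10 min at room temperature with or without compound, in triplicate. Buffer was 100 mM sodium acetate pH 5.5 with 10 mM DTT and 1% final DMSO. Z-Phe-Arg-AMC was then added at 10 μM final. AMC release was read at ex 355/em 460 nm. IC50 was taken by visual matching of 50% inhibition.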

Series [8] is described as follows: Therapeutic index, ratio of IC50 for human HeLa cells to IC50 for ring stage chloroquine-sensitive Plasmodium falciparum 3D7. It counts as cell-based. The conditions noted are these: read-out: Ratio IC50. The procedure, abridged: as §1

pIC50: −log10 of the molar value. Some results are limits rather than exact numbers.

A word on the pIC50: it is the negative decadic logarithm of the IC50, by convention in mol/L. Higher therefore signals a small IC50.

`COc1ccc(/C=C/c2cc(OC)c(O)c(OC)c2)cc1` gave a pIC50 with Plasmodium falciparum [1] of less than 4.00.

In the series on Plasmodium falciparum [1], `COc1cc(/C=C/c2ccc(/C=C/c3cc(OC)c(O)c(OC)c3)cc2)cc(OC)c1O` gave a pIC50 of 4.96.

`COc1cc(OC)c(OC)cc1/C=C/C(=O)c1ccc(/C=C/c2ccccc2)cc1` had a pIC50 in the series with Plasmodium falciparum [1] of 4.74.

In the series with Plasmodium falciparum [1], `COc1cc(OC)c(OC)cc1/C=C/C(=O)c1cccc(C(=O)/C=C/c2cc(OC)c(OC)cc2OC)c1` gave a pIC50 of 5.55. This pIC50 lies 0.81 log units higher than the previous one.

`COc1cc(/C=C/c2ccc(C(=O)/C=C/c3ccc(OC)c(OC)c3OC)cc2)cc(OC)c1O`: the selectivity ratio in series [2] and in series [8] was greater than 43 each time. In addition, the negative-log IC50 (pIC50) with Plasmodium falciparum [1] was 5.31; with Plasmodium falciparum [5], 5.23; with Plasmodium falciparum [6] it was 5.27; in series [7], 4.15. For the same compound, the results for the “Ratio IC50” value in series [3] and in series [4] were 1.1 and 1.2, respectively.

`COc1cc(OC)c(/C=C/C(=O)c2ccc(/C=C/c3cc(OC)c(O)c(OC)c3)cc2)c(OC)c1` gave a pIC50 with Plasmodium falciparum [1] of 4.80.

The compound `O=C(/C=C/c1cccs1)c1ccc(/C=C/c2ccccc2)cc1` had a pIC50 in the series with Plasmodium falciparum [1] of 4.44.

`O=C(/C=C/c1c[nH]c2ccc(Cl)cc12)c1ccc(/C=C/c2ccccc2)cc1` had a pIC50 in the series with Plasmodium falciparum [1] of 4.59.

Compound `COc1cc(OC)c(OC)cc1/C=C/C(=O)c1ccc(/C=C/c2ccc(O)cc2)cc1` showed a pIC50 in the series on Plasmodium falciparum [1] of 5.00.

Turning to `COc1cc(OC)c(OC)cc1/C=C/C(=O)c1ccc(/C=C/c2ccc(Cl)cc2)cc1`, in the series with Plasmodium falciparum [1], the pIC50 was less than 4.00.

Turning to `COc1cc(/C=C/c2ccc(C(=O)/C=C/c3cc(OC)c(OC)cc3OC)cc2)ccc1O`, the selectivity ratio was 4.7 in series [2] and greater than 37.7 in series [8]. The pIC50 is 5.28 in the series with Plasmodium falciparum [1], 5.58 with Plasmodium falciparum [5], 5.43 in the series with Plasmodium falciparum [6] and 4.64 in series [7]. Also, the “Ratio IC50” value in series [3] is 0.7; in series [4] it was 0.5.

In the case of `COc1cc(OC)c(OC)cc1/C=C/C(=O)c1ccc(/C=C/c2ccc(O)c(O)c2)cc1`, the values for the selectivity ratio in series [2] and in series [8] were 7.6 and greater than 23.8, respectively. Besides, the pIC50 in the series with Plasmodium falciparum [1] is 5.38; in the series with Plasmodium falciparum [5], 5.34; in the series with Plasmodium falciparum [6], 5.15; in series [7], 4.72. For the same compound, the “Ratio IC50” value was 1.7 in series [3] and 1.1 in series [4].

For the compound `COc1ccc(/C=C/C(=O)c2ccc(/C=C/c3ccc(O)c(OC)c3)cc2)cc1`, the pIC50 in the series with Plasmodium falciparum [1] was 4.47.

In the series on Plasmodium falciparum [1], `COc1ccc(C(=O)/C=C/c2ccc(/C=C/c3ccc(O)c(OC)c3)cc2)cc1` showed a pIC50 of 4.18.

`COc1cc(OC)c(OC)cc1/C=C/C(=O)c1ccc(O)cc1` had a pIC50 in the series on Plasmodium falciparum [1] of 4.21. The pIC50 values of the last two compounds are within 0.2 log units of each other.

For the compound `COc1cc(OC)c(OC)cc1/C=C/C(=O)c1ccc(/C=C/c2cc(OC)c(OS(=O)(=O)c3cc(Cl)cc(Cl)c3)c(OC)c2)cc1`, in the series on Plasmodium falciparum [1], the pIC50 was less than 4.00.

`COc1ccc(C(=O)/C=C/c2ccc(/C=C/c3cc(OC)c(O)c(OC)c3)cc2)cc1`: the pIC50 in the series with Plasmodium falciparum [1] is 4.30.

With `COc1cc(OC)c(C(=O)/C=C/c2ccc(/C=C/c3cc(OC)c(O)c(OC)c3)cc2)cc1OC`, the selectivity ratio in series [2] was 8.4; in series [8], greater than 46.5. Also, the pIC50 is 5.37 in the series on Plasmodium falciparum [1], 5.59 in the series with Plasmodium falciparum [5], 5.52 in the series on Plasmodium falciparum [6] and 4.00 in series [7]. Further, the “Ratio IC50” value in series [3] stood at 0.7; in series [4] it was 0.6.

Regarding `O=C(/C=C/c1ccco1)c1ccc(/C=C/c2ccccc2)cc1`, the negative-log IC50 (pIC50) with Plasmodium falciparum [1] was less than 4.00.

Compound `COc1ccc(/C=C/C(=O)c2ccc(/C=C/c3ccccc3)cc2)cc1` gave a pIC50 in the series with Plasmodium falciparum [1] of less than 4.00.

Take `COc1cc(OC)c(OC)cc1/C=C/C(=O)c1ccc(/C=C/c2cc(OC)c(OC)c(OC)c2)cc1`: the selectivity ratio in series [2] is 29.8; in series [8] it was greater than 38.5. Further, the pIC50 is 5.28 with Plasmodium falciparum [1], 5.68 in the series with Plasmodium falciparum [5], 5.59 with Plasmodium falciparum [6] and 4.69 in series [7]. Also, the “Ratio IC50” value came out at 0.5 in series [3] and 0.4 in series [4].

In the series with Plasmodium falciparum [1], `COc1cc(OC)c(OC)cc1/C=C/C(=O)c1ccc(/C=C/c2cc(OC)c(OS(=O)(=O)c3ccc(C)cc3)c(OC)c2)cc1` had a pIC50 of less than 4.00.

On to `COc1ccc(/C=C/C(=O)c2ccc(/C=C/c3ccccc3)cc2)cc1OC`, for which the pIC50 in the series with Plasmodium falciparum [1] is 4.53.

In the series on Plasmodium falciparum [1], `COc1ccc(/C=C/C(=O)c2ccc(/C=C/c3cc(OC)c(O)c(OC)c3)cc2)cc1` had a pIC50 of 4.82.

These data come from ChEMBL document CHEMBL1949593, “Stilbene-chalcone hybrids: design, synthesis, and evaluation as a new class of antimalarial scaffolds that trigger cell death through stage specific apoptosis” (J Med Chem, 2012).
